≈ marks a conversion by molar mass, not a printed value.

The results in this text go back to ChEMBL document CHEMBL1156649, “Benzoic acid derivatives from Piper species and their antiparasitic activity” (J Nat Prod, 2008).

For the first test, the system named is Leishmania donovani. Briefly: Antileishmanial activity against Leishmania donovani PP75 promastigotes. In kind it is functional, organism-based. The gist of the method: (§1)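 Promastigotes grown at 28 °C in stationary culture, seeded at 1 × 10^4 per 100 µL well in RPMI 1640-based Leishmania medium. DMSO-dissolved samples added to give 100 µg/mL final and serial dilutions. IC50 = concentration causing 50% reduction in parasite viability. Pentamidine (10 µg/mL) positive control.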
In turn, `C=C(C)C(O)Cc1cc(C(=O)OC)cc(O)c1O` (racemic) registered an IC50 of 81.9 µg/mL (≈ 325 µM).

With `CC(C)=CCc1cc(C(=O)O)cc(CC=C(C)C)c1O`, half-maximal inhibition (IC50) required 40 µg/mL (≈ 146 µM).

With `COC(=O)c1cc(O)c(O)c(CC=C(C)C)c1`, the midpoint of inhibition, the IC50, lay at 18.5 µg/mL (≈ 78.3 µM). Against the preceding molecule, the IC50 is about 2.2-fold lower.

As for `C=C(C)C(O)Cc1cc(C(=O)O)cc(CC=C(C)C)c1O` (racemic), half-maximal inhibition (IC50) required 67.3 µg/mL (≈ 232 µM).

As for `C=C(C)C(O)Cc1cc(C(=O)OC)ccc1O` (stereo not given), half-maximal inhibition (IC50) was put at 86.9 µg/mL (≈ 368 µM).

`COc1c(/C=C/C(C)(C)O)cc(C(=O)O)cc1CC=C(C)C`: the concentration for half-maximal inhibition (IC50) is greater than 100 µg/mL.

The molecule `COC(=O)c1ccc(O)c(CC=C(C)C)c1` had an IC50 of 62.5 µg/mL (≈ 284 µM).

In a further test the test system is Leishmania braziliensis. Nature of the test: Antileishmanial activity against Leishmania braziliensis 2903 promastigotes. In kind it is functional, organism-based. The gist of the method: as §1
As to `C=C(C)C(O)Cc1cc(C(=O)OC)cc(O)c1O` (racemic), half-maximal inhibition (IC50) required 81.9 µg/mL (≈ 325 µM).

For `CC(C)=CCc1cc(C(=O)O)cc(CC=C(C)C)c1O`, the IC50 came out at 34.1 µg/mL (≈ 124 µM).

As for `COC(=O)c1cc(O)c(O)c(CC=C(C)C)c1`, 13.8 µg/mL (≈ 58.4 µM) corresponded to half-maximal inhibition (IC50).

On to `C=C(C)C(O)Cc1cc(C(=O)O)cc(CC=C(C)C)c1O` (racemic), for which the IC50 was 67.6 µg/mL (≈ 233 µM).

With `C=C(C)C(O)Cc1cc(C(=O)OC)ccc1O` (stereo not given), the IC50 was 74.4 µg/mL (≈ 315 µM).

In turn, `COc1c(/C=C/C(C)(C)O)cc(C(=O)O)cc1CC=C(C)C` gave an IC50 of 78.8 µg/mL (≈ 259 µM).

Turning to `COC(=O)c1ccc(O)c(CC=C(C)C)c1`, half-maximal inhibition (IC50) was put at 74.4 µg/mL (≈ 338 µM).

The subject of another test is Leishmania amazonensis. Briefly: Antileishmanial activity against Leishmania amazonensis PH8 promastigotes. In kind it is functional, organism-based. In short, it runs like this:
as §1
The molecule `C=C(C)C(O)Cc1cc(C(=O)OC)cc(O)c1O` (racemic) came in with an IC50 of 89.5 µg/mL (≈ 355 µM).

Turning to `CC(C)=CCc1cc(C(=O)O)cc(CC=C(C)C)c1O`, the IC50 was 45.3 µg/mL (≈ 165 µM).

In the case of `COC(=O)c1cc(O)c(O)c(CC=C(C)C)c1`, it took 18.2 µg/mL (≈ 77 µM) to reach half-maximal inhibition (IC50).

Turning to `C=C(C)C(O)Cc1cc(C(=O)O)cc(CC=C(C)C)c1O` (racemic), the half-maximal inhibitory concentration (IC50) amounted to 67.6 µg/mL (≈ 233 µM).

In turn, `C=C(C)C(O)Cc1cc(C(=O)OC)ccc1O` (stereo not given) gave an IC50 of 78.2 µg/mL (≈ 331 µM). The IC50 values of the last two molecules are within 1.5-fold of each other.

`COc1c(/C=C/C(C)(C)O)cc(C(=O)O)cc1CC=C(C)C` came in with an IC50 greater than 100 µg/mL.

`COC(=O)c1ccc(O)c(CC=C(C)C)c1` returned an IC50 of 74.4 µg/mL (≈ 338 µM).

The test system of another test is Trypanosoma cruzi. Nature of the test: Antitrypanosomal activity against Trypanosoma cruzi Tulahuen. The class given is functional, organism-based.
`C=C(C)C(O)Cc1cc(C(=O)OC)cc(O)c1O` (racemic): the IC50 came out at 16.4 µg/mL (≈ 65 µM).

For the molecule `CC(C)=CCc1cc(C(=O)O)cc(CC=C(C)C)c1O`, the IC50 was greater than 20 µg/mL.

For `COC(=O)c1cc(O)c(O)c(CC=C(C)C)c1`, the IC50 was found to be 18.5 µg/mL (≈ 78.3 µM).

`C=C(C)C(O)Cc1cc(C(=O)O)cc(CC=C(C)C)c1O` (racemic): the IC50 was greater than 20 µg/mL.

Consider `C=C(C)C(O)Cc1cc(C(=O)OC)ccc1O` (stereo not given), for which 15.6 µg/mL (≈ 66 µM) corresponded to half-maximal inhibition (IC50).

In turn, `COc1c(/C=C/C(C)(C)O)cc(C(=O)O)cc1CC=C(C)C` displayed an IC50 greater than 20 µg/mL.

The molecule `COC(=O)c1ccc(O)c(CC=C(C)C)c1` had an IC50 greater than 20 µg/mL.

Another test has as its system Plasmodium falciparum. Briefly: Antiplasmodial activity against chloroquine-sensitive Plasmodium falciparum F32-Tanzania. The class given is functional, organism-based. In short, it runs like this: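 Culture per Trager and Jensen on glucose-enriched RPMI 1640 with 10% human serum at 37 °C. After 24 h, medium replaced with fresh medium containing compound at 0.1, 1 and 10 µg/mL, then incubated 48 h more. Blood smears on day 3; parasitemia compared with control. IC50 read graphically from concentration versus % inhibition. Chloroquine (0.1 µg/mL) positive control. Triplicate.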
Molecule `C=C(C)C(O)Cc1cc(C(=O)OC)cc(O)c1O` (racemic) displayed an IC50 greater than 10 µg/mL.

`CC(C)=CCc1cc(C(=O)O)cc(CC=C(C)C)c1O` gave an IC50 greater than 10 µg/mL.

Molecule `COC(=O)c1cc(O)c(O)c(CC=C(C)C)c1` displayed an IC50 of 4.1 µg/mL (≈ 17.4 µM).

`C=C(C)C(O)Cc1cc(C(=O)O)cc(CC=C(C)C)c1O` (racemic) had an IC50 greater than 10 µg/mL.

`C=C(C)C(O)Cc1cc(C(=O)OC)ccc1O` (stereo not given) registered an IC50 of 10 µg/mL (≈ 42.3 µM).

Turning to `COc1c(/C=C/C(C)(C)O)cc(C(=O)O)cc1CC=C(C)C`, the IC50 was greater than 10 µg/mL.

`COC(=O)c1ccc(O)c(CC=C(C)C)c1`: the IC50 is 2.8 µg/mL (≈ 12.7 µM).
